Measured values published in the M2OR odorant receptor database.

What was measured:
Details in all cases: stereoisomer not certain
[1] = molecular target: T1, OR5B17 (Homo sapiens) (UniProt Q8NGF7)
T1 sequence (whole entry): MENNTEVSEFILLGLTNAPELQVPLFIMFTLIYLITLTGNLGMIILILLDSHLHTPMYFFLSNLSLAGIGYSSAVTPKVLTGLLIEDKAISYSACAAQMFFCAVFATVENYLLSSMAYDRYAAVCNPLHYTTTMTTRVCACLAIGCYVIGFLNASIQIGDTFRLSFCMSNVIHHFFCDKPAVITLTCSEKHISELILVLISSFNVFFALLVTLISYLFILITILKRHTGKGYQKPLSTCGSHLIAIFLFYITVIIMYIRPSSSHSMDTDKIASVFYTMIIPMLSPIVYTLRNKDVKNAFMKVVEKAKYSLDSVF
Outline: (§1)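 Values were gathered from published papers (main text and supplementary material), with extra details requested from the original authors when needed, and checked for typos and inconsistencies. Each receptor–molecule pair is called responsive (active) if the original authors judged the measured signal statistically different from baseline, and non-responsive (inactive) otherwise. Assay methods varied by source, often transient mammalian cell-line luciferase assays. Recorded details include cell line, G-protein, co-transfected protein and tags.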

[2] = molecular target: OR5B2 (Homo sapiens) (UniProt Q96R09)
Sequence of OR5B2 (Homo sapiens) (Q96R09 whole entry): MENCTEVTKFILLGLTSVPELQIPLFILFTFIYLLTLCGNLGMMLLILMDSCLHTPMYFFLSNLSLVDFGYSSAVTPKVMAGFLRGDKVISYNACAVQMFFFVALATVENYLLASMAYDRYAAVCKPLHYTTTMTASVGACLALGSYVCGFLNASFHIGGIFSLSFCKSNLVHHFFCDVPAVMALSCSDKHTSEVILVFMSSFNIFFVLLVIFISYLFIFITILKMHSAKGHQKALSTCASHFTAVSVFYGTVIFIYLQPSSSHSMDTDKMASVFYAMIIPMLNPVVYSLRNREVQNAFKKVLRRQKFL
Outline: as §1

[3] = molecular target: OR5B21 (Homo sapiens) (UniProt A6NL26)
Sequence of OR5B21 (Homo sapiens) (A6NL26 whole entry): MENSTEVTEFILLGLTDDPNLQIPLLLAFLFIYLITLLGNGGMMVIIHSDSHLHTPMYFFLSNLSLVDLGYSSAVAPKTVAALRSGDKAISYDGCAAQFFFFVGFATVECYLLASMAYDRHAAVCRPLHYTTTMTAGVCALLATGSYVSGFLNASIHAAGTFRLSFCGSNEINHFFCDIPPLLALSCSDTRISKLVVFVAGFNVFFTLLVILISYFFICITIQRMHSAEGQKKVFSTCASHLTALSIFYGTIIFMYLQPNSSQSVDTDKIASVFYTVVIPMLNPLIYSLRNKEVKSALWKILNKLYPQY
Outline: as §1

[4] = molecular target: OR5B3 (Homo sapiens) (UniProt Q8NH48)
Sequence of OR5B3 (Homo sapiens) (Q8NH48 whole entry): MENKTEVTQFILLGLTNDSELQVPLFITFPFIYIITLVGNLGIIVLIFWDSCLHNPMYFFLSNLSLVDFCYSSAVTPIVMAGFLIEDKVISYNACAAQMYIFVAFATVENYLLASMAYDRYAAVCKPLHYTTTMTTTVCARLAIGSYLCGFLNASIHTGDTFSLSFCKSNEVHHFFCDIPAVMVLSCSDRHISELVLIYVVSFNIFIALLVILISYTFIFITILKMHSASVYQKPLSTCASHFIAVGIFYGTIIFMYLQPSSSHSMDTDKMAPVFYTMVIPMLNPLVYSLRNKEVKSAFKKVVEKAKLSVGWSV
Outline: as §1

[5] = molecular target: OR5C1 (Homo sapiens) (UniProt Q8NGR4)
Sequence of OR5C1 (Homo sapiens) (Q8NGR4 whole entry): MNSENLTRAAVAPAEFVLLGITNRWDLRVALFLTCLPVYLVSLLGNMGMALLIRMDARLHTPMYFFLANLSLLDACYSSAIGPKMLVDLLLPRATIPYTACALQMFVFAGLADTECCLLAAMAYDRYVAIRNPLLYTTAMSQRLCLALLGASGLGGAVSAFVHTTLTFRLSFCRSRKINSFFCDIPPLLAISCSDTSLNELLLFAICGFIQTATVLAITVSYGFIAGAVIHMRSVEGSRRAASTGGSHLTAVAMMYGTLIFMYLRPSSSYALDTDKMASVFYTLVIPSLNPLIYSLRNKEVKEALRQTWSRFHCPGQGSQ
Outline: as §1

[6] = molecular target: OR5D13 (Homo sapiens) (UniProt Q8NGL4)
Sequence of OR5D13 (Homo sapiens) (Q8NGL4 whole entry): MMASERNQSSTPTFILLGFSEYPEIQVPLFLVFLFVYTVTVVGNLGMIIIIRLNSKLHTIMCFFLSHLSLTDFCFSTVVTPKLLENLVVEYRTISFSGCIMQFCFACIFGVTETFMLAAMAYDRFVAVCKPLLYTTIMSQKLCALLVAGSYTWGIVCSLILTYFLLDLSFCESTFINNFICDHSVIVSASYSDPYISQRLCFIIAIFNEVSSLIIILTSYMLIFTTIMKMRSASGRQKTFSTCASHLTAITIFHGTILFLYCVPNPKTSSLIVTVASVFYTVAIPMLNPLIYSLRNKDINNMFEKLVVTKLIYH
Outline: as §1

[7] = molecular target: OR5D14 (Homo sapiens) (UniProt Q8NGL3)
Sequence of OR5D14 (Homo sapiens) (Q8NGL3 whole entry): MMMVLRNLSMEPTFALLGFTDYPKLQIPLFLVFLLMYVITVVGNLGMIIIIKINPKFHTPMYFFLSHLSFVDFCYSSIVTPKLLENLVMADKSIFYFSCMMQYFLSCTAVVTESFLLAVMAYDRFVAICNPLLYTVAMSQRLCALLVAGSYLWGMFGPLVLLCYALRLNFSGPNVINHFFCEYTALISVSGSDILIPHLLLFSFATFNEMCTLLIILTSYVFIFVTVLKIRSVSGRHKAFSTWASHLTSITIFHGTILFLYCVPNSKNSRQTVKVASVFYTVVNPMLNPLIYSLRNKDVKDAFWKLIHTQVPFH
Outline: as §1

[8] = molecular target: OR5D16 (Homo sapiens) (UniProt Q8NGK9)
Sequence of OR5D16 (Homo sapiens) (Q8NGK9 whole entry): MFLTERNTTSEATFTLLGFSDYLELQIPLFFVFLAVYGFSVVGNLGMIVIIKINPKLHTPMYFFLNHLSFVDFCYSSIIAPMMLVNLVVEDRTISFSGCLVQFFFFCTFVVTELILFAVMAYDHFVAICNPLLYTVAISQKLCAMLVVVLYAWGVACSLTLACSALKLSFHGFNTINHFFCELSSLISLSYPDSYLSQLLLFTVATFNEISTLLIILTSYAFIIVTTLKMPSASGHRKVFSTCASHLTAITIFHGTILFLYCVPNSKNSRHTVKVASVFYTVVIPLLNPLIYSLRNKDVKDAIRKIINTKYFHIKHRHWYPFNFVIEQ
Outline: as §1

[9] = molecular target: OR5D18 (Homo sapiens) (UniProt Q8NGL1)
Sequence of OR5D18 (Homo sapiens) (Q8NGL1 whole entry): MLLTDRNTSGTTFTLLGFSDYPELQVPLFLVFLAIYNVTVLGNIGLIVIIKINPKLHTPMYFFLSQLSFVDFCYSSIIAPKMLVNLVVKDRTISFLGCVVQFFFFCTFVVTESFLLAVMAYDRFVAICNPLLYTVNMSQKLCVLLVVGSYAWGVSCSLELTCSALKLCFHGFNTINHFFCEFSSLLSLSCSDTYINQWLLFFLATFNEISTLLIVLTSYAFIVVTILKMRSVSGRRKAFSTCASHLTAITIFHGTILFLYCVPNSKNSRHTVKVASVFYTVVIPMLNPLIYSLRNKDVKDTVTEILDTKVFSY
Outline: as §1

[10] = molecular target: OR5F1 (Homo sapiens) (UniProt O95221)
Sequence of OR5F1 (Homo sapiens) (O95221 whole entry): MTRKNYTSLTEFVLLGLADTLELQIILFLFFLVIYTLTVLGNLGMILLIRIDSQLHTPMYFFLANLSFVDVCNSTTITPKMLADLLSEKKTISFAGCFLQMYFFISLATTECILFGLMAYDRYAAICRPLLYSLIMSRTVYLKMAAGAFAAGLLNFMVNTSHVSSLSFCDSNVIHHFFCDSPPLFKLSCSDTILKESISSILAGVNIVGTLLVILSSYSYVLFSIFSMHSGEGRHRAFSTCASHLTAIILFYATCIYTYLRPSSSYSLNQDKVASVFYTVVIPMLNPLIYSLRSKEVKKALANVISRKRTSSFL
Outline: as §1

[11] = system: OR5B2 E6D
Sequence of OR5B2 E6D (as listed by the source): as the sequence (Q96R09 whole entry) above, with E6D counted along it
Outline: as §1

[12] = system: OR5B3 I198V G247A
Outline: as §1

[13] = system: OR5BC C141R
Sequence of OR5BC C141R (as listed by the source, stated change not applied): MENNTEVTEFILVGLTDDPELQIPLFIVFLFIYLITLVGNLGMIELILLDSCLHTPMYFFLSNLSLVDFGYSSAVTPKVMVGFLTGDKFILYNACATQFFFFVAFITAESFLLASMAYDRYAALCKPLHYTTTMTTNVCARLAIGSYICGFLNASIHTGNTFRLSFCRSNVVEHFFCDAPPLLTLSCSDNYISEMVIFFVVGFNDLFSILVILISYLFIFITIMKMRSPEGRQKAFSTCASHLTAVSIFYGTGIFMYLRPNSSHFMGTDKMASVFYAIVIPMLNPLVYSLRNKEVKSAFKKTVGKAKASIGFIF
Outline: as §1

[14] = system: OR5BH L80I I85M
Outline: as §1

[15] = system: OR5BH L80I
Sequence of OR5BH L80I (as listed by the source, stated change not applied): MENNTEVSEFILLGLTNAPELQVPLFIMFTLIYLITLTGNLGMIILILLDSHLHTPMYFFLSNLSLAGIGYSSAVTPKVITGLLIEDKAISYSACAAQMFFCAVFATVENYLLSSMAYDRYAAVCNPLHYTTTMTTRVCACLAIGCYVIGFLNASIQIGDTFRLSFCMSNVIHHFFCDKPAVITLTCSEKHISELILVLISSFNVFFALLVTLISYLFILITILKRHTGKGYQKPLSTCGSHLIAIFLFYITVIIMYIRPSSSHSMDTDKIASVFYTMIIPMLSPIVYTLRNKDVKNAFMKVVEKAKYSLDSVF
Outline: as §1

[16] = system: OR5DD C62Y
Sequence of OR5DD C62Y (as listed by the source, stated change not applied): as the sequence (Q8NGL4 whole entry) above, with C62Y counted along it
Outline: as §1

[17] = system: OR5DE S249A L290P
Outline: as §1

[18] = system: OR5DG A156T
Sequence of OR5DG A156T (as listed by the source, stated change not applied): as the sequence (Q8NGK9 whole entry) above, with A156T counted along it
Outline: as §1

[19] = system: OR5DI
Sequence of OR5DI (as listed by the source): as the sequence (Q8NGL1 whole entry) above, with N136D counted along it
Outline: as §1

[20] = system: OR5F1
Sequence of OR5F1 (as listed by the source): as the sequence (O95221 whole entry) above, with S294N counted along it
Outline: as §1

Measured: odorant receptor agonist call

O=Cc1ccccc1
inactive: [1]

Cc1c([N+](=O)[O-])c(C)c([N+](=O)[O-])c(C(C)(C)C)c1[N+](=O)[O-]
inactive: [1] | [2] | [3] | [4] | [5] | [6] | [7] | [8] | [9] | [10]

C=CCc1ccc(OC)cc1
inactive: [1]

O=CC=Cc1ccccc1
inactive: [1]

C=CCOC(=O)Cc1ccccc1
inactive: [1] | [2] | [11] | [3] | [4] | [12] | [13] | [14] | [15] | [5] | [6] | [7] | [8] | [9] | [16] | [17] | [18] | [19] | [10] | [20]
